Data: ChEMBL document CHEMBL1649392, “Synthesis of substituted 3-amino-N-phenyl-1H-indazole-1-carboxamides endowed with antiproliferative activity” (Eur J Med Chem, 2011)

Experiments:
Type in all cases: functional
A498 = assay: Antiproliferative activity against human A498 cells after 48 hrs by sulforhodamine B assay; conditions: A498, 48 h
In short: (§1)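 NCI 60-cell-line panel covering nine cancer types (leukemia, non-small cell lung, colon, CNS, melanoma, ovarian, renal, prostate, breast). Compounds were first tested at a single dose, then in a five-dose screen (series starting 0.01, 0.1 …) if they met NCI threshold criteria. Reported per line: GI50 (molar concentration inhibiting 50% net growth), TGI (total growth inhibition) and LC50 (50% net cell death).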

SNB-75 = assay: Antiproliferative activity against human SNB75 cells after 48 hrs by sulforhodamine B assay; conditions: SNB-75, 48 h; in short: as §1
PC-3 = assay: Antiproliferative activity against human PC3 cells after 48 hrs by sulforhodamine B assay; conditions: PC-3, 48 h; in short: as §1
MDA-MB-231 = assay: Antiproliferative activity against human MDA-MB-231 cells after 48 hrs by sulforhodamine B assay; conditions: MDA-MB-231, 48 h, read-out: LC50 (the source's name); in short: as §1
[1] = Antiproliferative activity against human Hs 578T cells after 48 hrs by sulforhodamine B assay; in short: as §1
OVCAR-8 = assay: Antiproliferative activity against human OVCAR8 cells after 48 hrs by sulforhodamine B assay; conditions: OVCAR-8, 48 h; in short: as §1
HOP-92 = assay: Antiproliferative activity against human HOP92 cells after 48 hrs by sulforhodamine B assay; conditions: HOP-92, 48 h; in short: as §1
NCI-H460 = assay: Antiproliferative activity against human NCI-H460 cells after 48 hrs by sulforhodamine B assay; conditions: NCI-H460, 48 h; in short: as §1
SK-MEL-2 = assay: Antiproliferative activity against human SK-MEL-2 cells after 48 hrs by sulforhodamine B assay; conditions: SK-MEL-2, 48 h; in short: as §1
OVCAR-5 = assay: Antiproliferative activity against human OVCAR5 cells after 48 hrs by sulforhodamine B assay; conditions: OVCAR-5, 48 h; in short: as §1
Malme-3M = assay: Antiproliferative activity against human MALME-3M cells after 48 hrs by sulforhodamine B assay; in short: as §1
IGROV-1 = assay: Antiproliferative activity against human IGROV1 cells after 48 hrs by sulforhodamine B assay; conditions: IGROV-1, 48 h; in short: as §1
HCT-15 = assay: Antiproliferative activity against human HCT15 cells after 48 hrs by sulforhodamine B assay; conditions: HCT-15, 48 h; in short: as §1
NCI-H226 = assay: Antiproliferative activity against human NCI-H226 cells after 48 hrs by sulforhodamine B assay; conditions: NCI-H226, 48 h; in short: as §1
NCI-H522 = assay: Antiproliferative activity against human NCI-H522 cells after 48 hrs by sulforhodamine B assay; conditions: NCI-H522, 48 h; in short: as §1
SNB-19 = assay: Antiproliferative activity against human SNB19 cells after 48 hrs by sulforhodamine B assay; conditions: SNB-19, 48 h; in short: as §1
NCI-H23 = assay: Antiproliferative activity against human NCI-H23 cells after 48 hrs by sulforhodamine B assay; conditions: NCI-H23, 48 h; in short: as §1
OVCAR-4 = assay: Antiproliferative activity against human OVCAR4 cells after 48 hrs by sulforhodamine B assay; conditions: OVCAR-4, 48 h; in short: as §1
DU-145 = assay: Antiproliferative activity against human DU145 cells after 48 hrs by sulforhodamine B assay; conditions: DU-145, 48 h, read-out: LC50 (the source's name); in short: as §1
SK-OV-3 = assay: Antiproliferative activity against human SKOV3 cells after 48 hrs by sulforhodamine B assay; conditions: SK-OV-3, 48 h; in short: as §1
SF-295 = assay: Antiproliferative activity against human SF295 cells after 48 hrs by sulforhodamine B assay; conditions: SF-295, 48 h; in short: as §1
ACHN = assay: Antiproliferative activity against human ACHN cells after 48 hrs by sulforhodamine B assay; conditions: read-out: LC50 (the source's name); in short: as §1
SW-620 = assay: Antiproliferative activity against human SW620 cells after 48 hrs by sulforhodamine B assay; conditions: SW-620, 48 h
In short: (§2)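 NCI 60-cell-line panel screen: single dose 10 µM first, then 5-dose testing (0.01, 0.1, … molar series). For each line, GI50 is the molar concentration giving 50% inhibition of net cell growth, TGI gives total inhibition of net growth, and LC50 gives 50% net cell death. Method follows the NCI DTP protocol.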

SK-MEL-28 = assay: Antiproliferative activity against human SK-MEL-28 cells after 48 hrs by sulforhodamine B assay; conditions: SK-MEL-28, 48 h; in short: as §1
UO-31 = assay: Antiproliferative activity against human UO31 cells after 48 hrs by sulforhodamine B assay; conditions: UO-31, 48 h; in short: as §2
SN12C = assay: Antiproliferative activity against human SN12C cells after 48 hrs by sulforhodamine B assay; in short: as §1
[2] = Antiproliferative activity against human […] cells after 48 hrs by sulforhodamine B assay; in short: as §1
HCT-116 = assay: Antiproliferative activity against human HCT116 cells after 48 hrs by sulforhodamine B assay; conditions: HCT-116, 48 h; in short: as §1
NCI-H322M = assay: Antiproliferative activity against human NCI-H322M cells after 48 hrs by sulforhodamine B assay; in short: as §1
SF-268 = assay: Antiproliferative activity against human SF268 cells after 48 hrs by sulforhodamine B assay; conditions: SF-268, 48 h; in short: as §1
CAKI-1 = assay: Antiproliferative activity against human Caki1 cells after 48 hrs by sulforhodamine B assay; conditions: CAKI-1, 48 h; in short: as §1
[3] = read-out: LC50 (the source's name)

Nc1nn(C(=O)Nc2ccc(Cc3ccccc3)cc2)c2ccccc12
TGI (A498): 31.5 µM
CC50 (A498; [3]): 59.6 µM
GI50 (SNB-75): 17 µM
LC50 (concentration causing 50% net cell death) (SNB-75): > 100 µM
TGI (SNB-75): 47.4 µM
TGI (PC-3): 51.1 µM
CC50 (PC-3; [3]): > 100 µM
CC50 (MDA-MB-231): > 100 µM
TGI [1]: 71.8 µM
CC50 [1, 3]: > 100 µM
TGI (OVCAR-8): 63.9 µM
CC50 (OVCAR-8; [3]): > 100 µM
LC50 (HOP-92): > 100 µM
TGI (HOP-92): 42.6 µM
TGI (NCI-H460): 13 µM
TGI (SK-MEL-2): > 100 µM
CC50 (SK-MEL-2; [3]): > 100 µM
TGI (OVCAR-5): > 100 µM
CC50 (OVCAR-5; [3]): > 100 µM
LC50 (concentration causing 50% net cell death) (Malme-3M): > 100 µM
TGI (Malme-3M): 64.1 µM
TGI (IGROV-1): 48.8 µM
CC50 (IGROV-1; [3]): > 100 µM
LC50 (concentration causing 50% net cell death) (HCT-15): > 100 µM
TGI (HCT-15): > 100 µM
TGI (NCI-H226): 58.2 µM
CC50 (NCI-H226; [3]): > 100 µM
GI50 (NCI-H522): 2.9 µM
LC50 (concentration causing 50% net cell death) (NCI-H522): > 100 µM
TGI (NCI-H522): > 100 µM
TGI (SNB-19): > 100 µM
CC50 (SNB-19; [3]): > 100 µM
TGI (NCI-H23): 83.5 µM
CC50 (NCI-H23; [3]): > 100 µM
TGI (OVCAR-4): 40.4 µM
CC50 (OVCAR-4; [3]): > 100 µM
CC50 (DU-145): > 100 µM
TGI (SK-OV-3): > 100 µM
CC50 (SK-OV-3; [3]): > 100 µM
GI50 (SF-295): 0.53 µM
LC50 (SF-295): > 100 µM
TGI (SF-295): > 100 µM
CC50 (ACHN): > 100 µM
TGI (SW-620): 41.5 µM
CC50 (SW-620; [3]): > 100 µM
TGI (SK-MEL-28): > 100 µM
CC50 (SK-MEL-28; [3]): > 100 µM
TGI (UO-31): > 100 µM
CC50 (UO-31; [3]): > 100 µM
TGI (SN12C): 28 µM
CC50 (SN12C; [3]): 60.6 µM
GI50 [2]: 1.86 µM
TGI [2]: 25.8 µM
CC50 [2, 3]: 84 µM
LC50 (concentration causing 50% net cell death) (HCT-116): > 100 µM
TGI (HCT-116): > 100 µM
TGI (NCI-H322M): > 100 µM
CC50 (NCI-H322M; [3]): > 100 µM
TGI (SF-268): 32.3 µM
CC50 (SF-268; [3]): > 100 µM
TGI (CAKI-1): 58 µM
CC50 (CAKI-1; [3]): > 100 µM
